pEC50, pIC50: −log10 of the molar value. Calls of active or inactive are those of the source. The calls are words filed in the database; no cut-off is given here.
Experiments:
[1] = Stabilization of d[AGAG3AG2GCGCTG3AG2AG3GCT] sequence of c-kit1 G-quadruplex DNA assessed as change in melting temperature at 1 uM by FRET assay
Procedure, shortened: (§1)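 Dual-labelled FAM/TAMRA oligos at 400nM in 60mM KCl potassium cacodylate buffer, pH 7.4, heated to 85 °C for 10 min, then cooled. Ligand added to 1µM; buffer alone as negative control. Excitation 450–495nm, emission read at 515–545nm every 0.5 °C from 30–100 °C. ΔTm is ligand Tm minus control Tm, from four experiments ± maximum sd; c-kit1 curves fitted to sigmoids.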

[2] = Stabilization of d[G3(T2AG3)3] sequence of F21T telomeric G-quadruplex DNA assessed as change in melting temperature at 1 uM by FRET assay
Procedure, shortened: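 Dual-labelled oligo (5′-FAM, 3′-TAMRA) at 400nM in FRET buffer (60mM KCl, K cacodylate, pH 7.4), heated to 85 °C for 10 min, cooled to room temperature. Ligand added from DMSO dilution. Excitation 450–495nm, emission 515–545nm, read every 0.5 °C from 30–100 °C. ΔTm from four experiments: averaged ligand Tm minus averaged buffer-control Tm, ± maximum sd.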

[3] = Stabilization of d[C3G3CG3CGCGAG3AG4AG2] sequence of c-kit2 G-quadruplex DNA assessed as change in melting temperature at 1 uM by FRET assay; procedure, shortened: as §1
[4] = Stabilization of d[(TA)2GC(TA)2T6(TA)2]GC(TA)2 sequence of duplex DNA assessed as change in melting temperature at 1 uM by FRET assay; procedure, shortened: as §1
[5] = Stabilization of d[G3(T2AG3)3] sequence of F21T telomeric G-quadruplex DNA assessed as change in melting temperature at 1 uM by FRET assay relative to BRACO-19 in presence of calf thymus DNA
Procedure, shortened: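 F21T FRET melting with ligand at 1µM in the presence of calf thymus DNA competitor at increasing bp concentrations. Retained stabilization, from three experiments, normalized to the ligand's ΔTm with no competitor (100%) ± normalized sd.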

MCF7 [6] = assay: Cytotoxicity against human MCF7 cells after 96 hrs by SRB assay; type: functional, cell-based; details: MCF7, 96 h
A549 [7] = assay: Cytotoxicity against human A549 cells after 96 hrs by SRB assay; type: functional, cell-based; details: A549, 96 h
[8] = Cytotoxicity against human WI38 cells after 96 hrs by SRB assay; type: cell-based; details: WI-38, 96 h
A549 [9] = assay: Selectivity ratio of IC50 for human A549 cells to IC50 for human WI38 cells
MCF7 [10] = assay: Selectivity ratio of IC50 for human MCF7 cells to IC50 for human WI38 cells
Homo sapiens = species: Homo sapiens; assay: Binding affinity to biotin-labeled human telomeric d[AG3(T2AG3)3] sequence by surface plasmon resonance analysis
Procedure, shortened: (§2)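 Streptavidin chip with 5′-biotinylated DNA immobilized to 350-400 RU; blank reference flow cell. Run in 10mM HEPES, 100mM KCl, 3mM EDTA, P20 surfactant, pH 7.3, 25°C. Ligand 1nM to 10µM (from 20mM DMSO stock) injected at 50µl/min for 5–10 min to steady state, then 10 min buffer dissociation; glycine pH 2.0 regeneration between cycles.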

[11] = Binding affinity to biotin-labeled d[CGA2T2CGTCTC2GA2T2CG] sequence of duplex DNA by surface plasmon resonance analysis; procedure, shortened: as §2
[12] = target: T1, Telomerase reverse transcriptase (Homo sapiens, UniProt O14746); assay: Inhibition of telomerase by TRAP-LIG assay
T1 sequence (O14746 whole entry): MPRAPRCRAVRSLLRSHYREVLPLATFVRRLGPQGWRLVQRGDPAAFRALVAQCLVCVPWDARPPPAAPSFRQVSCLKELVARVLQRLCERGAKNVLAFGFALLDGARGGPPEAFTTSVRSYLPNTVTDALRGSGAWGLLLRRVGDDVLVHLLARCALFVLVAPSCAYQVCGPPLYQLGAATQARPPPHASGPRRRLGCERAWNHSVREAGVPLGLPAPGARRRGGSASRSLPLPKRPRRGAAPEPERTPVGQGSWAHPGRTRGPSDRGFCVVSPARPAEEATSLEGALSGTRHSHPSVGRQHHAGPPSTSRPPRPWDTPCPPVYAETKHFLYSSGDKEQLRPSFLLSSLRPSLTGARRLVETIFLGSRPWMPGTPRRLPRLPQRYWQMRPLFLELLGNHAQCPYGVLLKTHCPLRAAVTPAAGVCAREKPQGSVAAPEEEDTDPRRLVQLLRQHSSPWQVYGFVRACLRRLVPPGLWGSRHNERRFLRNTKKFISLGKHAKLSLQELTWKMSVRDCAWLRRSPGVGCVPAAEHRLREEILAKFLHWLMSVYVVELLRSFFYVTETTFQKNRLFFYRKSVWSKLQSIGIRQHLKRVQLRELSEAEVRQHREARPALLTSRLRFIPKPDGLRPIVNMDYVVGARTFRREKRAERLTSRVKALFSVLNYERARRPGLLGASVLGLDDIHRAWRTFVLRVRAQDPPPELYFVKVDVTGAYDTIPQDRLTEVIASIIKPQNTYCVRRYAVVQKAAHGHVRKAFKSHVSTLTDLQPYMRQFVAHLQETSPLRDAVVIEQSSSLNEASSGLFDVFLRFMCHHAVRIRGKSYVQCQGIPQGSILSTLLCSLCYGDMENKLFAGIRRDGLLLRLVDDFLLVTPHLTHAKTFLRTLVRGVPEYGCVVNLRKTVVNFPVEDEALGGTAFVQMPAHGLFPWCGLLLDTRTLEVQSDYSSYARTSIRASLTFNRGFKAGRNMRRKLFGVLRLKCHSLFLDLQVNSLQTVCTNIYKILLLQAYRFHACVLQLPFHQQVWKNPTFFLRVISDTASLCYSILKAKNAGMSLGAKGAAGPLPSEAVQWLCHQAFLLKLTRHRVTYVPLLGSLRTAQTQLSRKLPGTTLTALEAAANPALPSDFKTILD

[13] = target: T1, Telomerase reverse transcriptase; assay: Inhibition of telomerase at 50 uM by TRAP-LIG assay relative to control
[14] = Binding affinity to biotin-labeled d[(AG3)2CGCTG3AG2AG3] sequence of c-kit1 G-quadruplex DNA by surface plasmon resonance analysis; procedure, shortened: as §2
[15] = Binding affinity to biotin-labeled d[(CG3)2CGCGAG3AG4] sequence of c-kit2 G-quadruplex DNA by surface plasmon resonance analysis; procedure, shortened: as §2
[16] = Binding affinity to biotin-labeled d[(AG3TG4)2A] sequence of c-myc G-quadruplex DNA by surface plasmon resonance analysis; procedure, shortened: as §2
[17] = Selectivity ratio of equilibrium binding constant K for human telomeric d[AG3(T2AG3)3] sequence to equilibrium binding constant K for d[CGA2T2CGTCTC2GA2T2CG] sequence of duplex DNA
[18] = Selectivity ratio of equilibrium binding constant K for d[(AG3)2CGCTG3AG2AG3] sequence of c-kit1 G-quadruplex DNA to equilibrium binding constant K for d[CGA2T2CGTCTC2GA2T2CG] sequence of duplex DNA
[19] = Selectivity ratio of equilibrium binding constant K for d[(CG3)2CGCGAG3AG4] sequence of c-kit2 G-quadruplex DNA to equilibrium binding constant K for d[CGA2T2CGTCTC2GA2T2CG] sequence of duplex DNA
[20] = Selectivity ratio of equilibrium binding constant K for d[(AG3TG4)2A] sequence of c-myc G-quadruplex DNA to equilibrium binding constant K for d[CGA2T2CGTCTC2GA2T2CG] sequence of duplex DNA
MCF7 [21] = assay: Cytotoxicity against human MCF7 cells assessed as population doubling at 5 uM after 1 week […] relative to control; type: functional
Procedure, shortened: (§3)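 MCF7 cells (1×10^5) treated with sub-cytotoxic ligand concentrations for 1 week, biweekly dosing. Cells counted by haemocytometer; population doublings n = (log Pn – log P0)/log2. Values normalized to vehicle control (100%) ± sd, two independent concentrations per ligand.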

MCF7 [22] = assay: Cytotoxicity against human MCF7 cells assessed as population doubling at 10 uM after 1 week […] relative to control; type: functional; procedure, shortened: as §3
MCF7 [23] = assay: Cytotoxicity against human MCF7 cells assessed as cell senescence at 5 uM after 1 week by beta-galactosidase assay; type: functional
MCF7 [24] = assay: Cytotoxicity against human MCF7 cells assessed as cell senescence at 10 uM after 1 week by beta-galactosidase assay; type: functional
MCF7 [25] = assay: Cytotoxicity against human MCF7 cells assessed as population doubling at 3.50 uM after 1 week […] relative to control; type: functional; procedure, shortened: as §3
MCF7 [26] = assay: Cytotoxicity against human MCF7 cells assessed as population doubling at 2 uM after 1 week […] relative to control; type: functional; procedure, shortened: as §3
MCF7 [27] = assay: Cytotoxicity against human MCF7 cells assessed as cell senescence at 3.5 uM after 1 week by beta-galactosidase assay; type: functional
MCF7 [28] = assay: Cytotoxicity against human MCF7 cells assessed as cell senescence at 2 uM after 1 week by beta-galactosidase assay; type: functional

SMILES	change in melting temperature (ΔTm) [1]	change in melting temperature (ΔTm) [2]	change in melting temperature (ΔTm) [3]	change in melting temperature (ΔTm) [4]	Activity [5]	pIC50 (MCF7 [6])	pIC50 (A549 [7])	pIC50 [8]	Ratio IC50 (A549 [9])	Ratio IC50 (MCF7 [10])	other results
O=C(CCN1CCCC1)Nc1cccc(NC(=O)c2cccc(NC(=O)Nc3cccc(C(=O)Nc4cccc(NC(=O)CCN5CCCC5)c4)c3)c2)c1	6.7 °C	14.1 °C	15.3 °C	2.8 °C	Active	4.84	< 4.30	4.71	0.4		
O=C(CCCN1CCCC1)Nc1cccc(NC(=O)c2cccc(NC(=O)Nc3cccc(C(=O)Nc4cccc(NC(=O)CCCN5CCCC5)c4)c3)c2)c1	7.8 °C	13.6 °C	16.3 °C		Active	4.30	< 4.30	4.58	0.5		
O=C(CN1CCCC1)Nc1cccc(NC(=O)c2ccc(NC(=O)Nc3ccc(C(=O)Nc4cccc(NC(=O)CN5CCCC5)c4)cc3)cc2)c1	0.7 °C	1.8 °C	2 °C	2.5 °C		< 4.30	< 4.30	< 4.30	1	1	
O=C(CCN1CCOCC1)Nc1ccc(NC(=O)c2cccc(NC(=O)Nc3cccc(C(=O)Nc4ccc(NC(=O)CCN5CCOCC5)cc4)c3)c2)cc1		1 °C	1.3 °C	0.2 °C		4.39	< 4.30	< 4.30			
CN(C)c1ccc(Nc2c3ccc(NC(=O)CCN4CCCC4)cc3nc3cc(NC(=O)CCN4CCCC4)ccc23)cc1	20.1 °C	25.9 °C	25.3 °C	11.2 °C	Active			4.97	4.5	4.3	KA (Homo sapiens): 31 ×10⁶ /M; KA [11]: 0.5 ×10⁶ /M; pEC50 [12]: 5.20; Activity [13]: inactive
O=C(CN1CCCC1)Nc1ccc(NC(=O)c2cccc(NC(=O)Nc3cccc(C(=O)Nc4ccc(NC(=O)CN5CCCC5)cc4)c3)c2)cc1	3.6 °C	7.9 °C	11.3 °C		Active	4.84	< 4.30	4.79	0.3		KA (Homo sapiens): 1.4 ×10⁶ /M; KA [14]: 2.1 ×10⁶ /M; KA [15]: 5.1 ×10⁶ /M; KA [16]: 14 ×10⁶ /M; KA [11]: < 1 ×10³ /M; Selectivity ratio [17]: > 400; Selectivity ratio [18]: > 400; Selectivity ratio [19]: > 400; Selectivity ratio [20]: > 400; pEC50 [12]: < 4.30; inhibition [13]: 21%; Activity (MCF7 [21]): 92.2%; Activity (MCF7 [22]): 73.1%; Activity (MCF7 [23]): 1%; Activity (MCF7 [24]): 1.7%
CN(C)CCC(=O)Nc1ccc(NC(=O)c2cccc(NC(=O)Nc3cccc(C(=O)Nc4ccc(NC(=O)CCN(C)C)cc4)c3)c2)cc1	2.9 °C	12.3 °C	13.6 °C	0.1 °C	Active	4.91	< 4.30	< 4.30	1		
O=C(CCCN1CCCC1)Nc1cc(NC(=O)Nc2cc(NC(=O)CCCN3CCCC3)cc(C(=O)Nc3ccccc3)c2)cc(C(=O)Nc2ccccc2)c1	6.3 °C	12.3 °C	11.7 °C	0.5 °C	Active	4.62	4.51	4.96	0.4		
O=C(CCN1CCCCC1)Nc1ccc(NC(=O)c2cccc(NC(=O)Nc3cccc(C(=O)Nc4ccc(NC(=O)CCN5CCCCC5)cc4)c3)c2)cc1	7 °C	5.2 °C	7.1 °C	0.1 °C	Active	5.29	< 4.30	< 4.30	1		Activity (MCF7 [25]): 84.3%; Activity (MCF7 [26]): 89.2%; Activity (MCF7 [27]): 1.33%; Activity (MCF7 [28]): 1.29%
O=C(CCN1CCCC1)Nc1cc(NC(=O)Nc2cc(NC(=O)CCN3CCCC3)cc(C(=O)Nc3ccccc3)c2)cc(C(=O)Nc2ccccc2)c1	4.9 °C	13.3 °C	12.9 °C		Active	4.49	4.38	4.79	0.4	0.5	
C[n+]1ccc(-c2c3nc(c(-c4cc[n+](C)cc4)c4ccc([nH]4)c(-c4cc[n+](C)cc4)c4nc(c(-c5cc[n+](C)cc5)c5ccc2[nH]5)C=C4)C=C3)cc1 [TMPYP4 CHLORIDE]											pEC50 [12]: 5.05
O=C(CN1CCCC1)Nc1cc(NC(=O)Nc2cc(NC(=O)CN3CCCC3)cc(C(=O)Nc3ccccc3)c2)cc(C(=O)Nc2ccccc2)c1	5.3 °C	13.6 °C	8.7 °C		Active	4.66	< 4.30	4.86	0.3	0.6	
C[n+]1ccc(-c2c3nc(c(-c4cc[n+](C)cc4)c4ccc([nH]4)c(-c4cc[n+](C)cc4)c4ccc([nH]4)c(-c4cc[n+](C)cc4)c4nc2C=C4)C=C3)cc1											Activity [13]: inactive
O=C(CCCN1CCCC1)Nc1cccc(NC(=O)c2ccc(NC(=O)Nc3ccc(C(=O)Nc4cccc(NC(=O)CCCN5CCCC5)c4)cc3)cc2)c1		3.3 °C	6.5 °C	5.5 °C		4.71	4.71	< 4.60	1.3	1.3	
O=C(CN1CCCC1)Nc1cccc(NC(=O)c2cccc(NC(=O)Nc3cccc(C(=O)Nc4cccc(NC(=O)CN5CCCC5)c4)c3)c2)c1	3.4 °C	6.8 °C	10.5 °C	0.3 °C	Active	4.47	< 4.30	4.64	0.5		
O=C(CN1CCCC1)Nc1ccc(NC(=O)c2ccc(NC(=O)Nc3ccc(C(=O)Nc4ccc(NC(=O)CN5CCCC5)cc4)cc3)cc2)cc1						< 4.60	< 4.60	< 4.60	1		
